# Results as given in ChEMBL document CHEMBL4689842, “EUbOPEN Chemogenomics Library wave 1” (2021).
# System: U2OS
# Assay: Multiplex assay against U2OS
# Assay type: toxicity, cell-based
# Details: human
# Summary of the method: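 Four dyes were applied at seeding to live cells: Hoechst33342, BioTracker Green Microtubule Cytoskeleton Dye, MitoTracker Red and Annexin V Alexa Fluor 680. Imaging after compound addition used a CQ1 microscope at 37°C and 5% CO2. CellPathfinder machine-learning gating then sorted cells into Hoechst high-intensity objects or normal cells, normal cells into healthy, pyknosed or fragmented nuclei, and pyknosed cells into mitotic or apoptotic, with tubulin, mitochondrial-mass and membrane-permeability phenotypes given as per cents of healthy-nucleus cells.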
# [1] = 12 h, 1 µM, compound concentration 1 uM, replicate 1
# [2] = 12 h, 1 µM, compound concentration 1 uM, replicate 2
# [3] = 12 h, 10 µM, compound concentration 10 uM, replicate 1
# [4] = 12 h, 10 µM, compound concentration 10 uM, replicate 2
# [5] = 24 h, 1 µM, compound concentration 1 uM, replicate 1
# [6] = 24 h, 1 µM, compound concentration 1 uM, replicate 2
# [7] = 24 h, 10 µM, compound concentration 10 uM, replicate 1
# [8] = 24 h, 10 µM, compound concentration 10 uM, replicate 2
# [9] = 48 h, 1 µM, compound concentration 1 uM, replicate 1
# [10] = 48 h, 1 µM, compound concentration 1 uM, replicate 2
# [11] = 48 h, 10 µM, compound concentration 10 uM, replicate 1
# [12] = 48 h, 10 µM, compound concentration 10 uM, replicate 2
smiles,measurement,setting,value
Cn1cc(-c2[nH]c3cc(NC(=O)[C@H](N)C4CCCCC4)cc4c3c2C=NNC4=O)cn1,Population Apoptotic (%),[1],44%
same,Population Fragmented Nuclei (%),[1],11%
same,Population Healthy Nuclei (%),[1],76%
same,Population Hoechst High Intensity Objects (%),[1],3%
same,Population Membrane Permeable-Phenotype (%),[1],6%
same,Population Mitochondria Different-Phenotype (%),[1],4%
same,Population Mitotic Cells (%),[1],55%
same,Population Normal (%),[1],96%
same,Population Pyknosed Nuclei (%),[1],11%
same,Population Tubulin-Different-Phenotype (%),[1],16%
same,Total Cell Count,[1],123
same,Population Apoptotic (%),[2],33%
same,Population Fragmented Nuclei (%),[2],13%
same,Population Healthy Nuclei (%),[2],72%
same,Population Membrane Permeable-Phenotype (%),[2],4%
same,Population Mitochondria Different-Phenotype (%),[2],7%
same,Population Mitotic Cells (%),[2],66%
same,Population Pyknosed Nuclei (%),[2],13%
same,Population Tubulin-Different-Phenotype (%),[2],12%
same,Total Cell Count,[2],51
same,Population Apoptotic (%),[3],47%
same,Population Fragmented Nuclei (%),[3],14%
same,Population Healthy Nuclei (%),[3],60%
same,Population Hoechst High Intensity Objects (%),[3],6%
same,Population Membrane Permeable-Phenotype (%),[3],7%
same,Population Mitochondria Different-Phenotype (%),[3],34%
same,Population Mitotic Cells (%),[3],52%
same,Population Normal (%),[3],93%
same,Population Pyknosed Nuclei (%),[3],25%
same,Population Tubulin-Different-Phenotype (%),[3],28%
same,Total Cell Count,[3],247
same,Population Apoptotic (%),[4],69%
same,Population Fragmented Nuclei (%),[4],37%
same,Population Healthy Nuclei (%),[4],42%
same,Population Hoechst High Intensity Objects (%),[4],9%
same,Population Membrane Permeable-Phenotype (%),[4],21%
same,Population Mitochondria Different-Phenotype (%),[4],53%
same,Population Mitotic Cells (%),[4],30%
same,Population Normal (%),[4],90%
same,Population Pyknosed Nuclei (%),[4],19%
same,Population Tubulin-Different-Phenotype (%),[4],57%
same,Total Cell Count,[4],91
same,Population Apoptotic (%),[5],46%
same,Population Fragmented Nuclei (%),[5],9%
same,Population Healthy Nuclei (%),[5],80%
same,Population Membrane Permeable-Phenotype (%),[5],5%
same,Population Mitochondria Different-Phenotype (%),[5],3%
same,Population Mitotic Cells (%),[5],53%
same,Population Pyknosed Nuclei (%),[5],9%
same,Population Tubulin-Different-Phenotype (%),[5],14%
same,Total Cell Count,[5],121
same,Population Apoptotic (%),[6],43%
same,Population Fragmented Nuclei (%),[6],13%
same,Population Healthy Nuclei (%),[6],70%
same,Population Hoechst High Intensity Objects (%),[6],3%
same,Population Membrane Permeable-Phenotype (%),[6],9%
same,Population Mitochondria Different-Phenotype (%),[6],6%
same,Population Mitotic Cells (%),[6],56%
same,Population Normal (%),[6],96%
same,Population Pyknosed Nuclei (%),[6],15%
same,Population Tubulin-Different-Phenotype (%),[6],15%
same,Total Cell Count,[6],52
same,Population Apoptotic (%),[7],67%
same,Population Fragmented Nuclei (%),[7],17%
same,Population Healthy Nuclei (%),[7],43%
same,Population Hoechst High Intensity Objects (%),[7],8%
same,Population Membrane Permeable-Phenotype (%),[7],10%
same,Population Mitochondria Different-Phenotype (%),[7],16%
same,Population Mitotic Cells (%),[7],32%
same,Population Normal (%),[7],91%
same,Population Pyknosed Nuclei (%),[7],39%
same,Population Tubulin-Different-Phenotype (%),[7],19%
same,Total Cell Count,[7],293
same,Population Apoptotic (%),[8],86%
same,Population Fragmented Nuclei (%),[8],34%
same,Population Healthy Nuclei (%),[8],29%
same,Population Hoechst High Intensity Objects (%),[8],16%
same,Population Membrane Permeable-Phenotype (%),[8],44%
same,Population Mitochondria Different-Phenotype (%),[8],61%
same,Population Mitotic Cells (%),[8],13%
same,Population Normal (%),[8],83%
same,Population Pyknosed Nuclei (%),[8],36%
same,Population Tubulin-Different-Phenotype (%),[8],55%
same,Total Cell Count,[8],106
same,Population Apoptotic (%),[9],45%
same,Population Fragmented Nuclei (%),[9],7%
same,Population Healthy Nuclei (%),[9],81%
same,Population Hoechst High Intensity Objects (%),[9],3%
same,Population Membrane Permeable-Phenotype (%),[9],2%
same,Population Mitochondria Different-Phenotype (%),[9],3%
same,Population Mitotic Cells (%),[9],54%
same,Population Normal (%),[9],96%
same,Population Pyknosed Nuclei (%),[9],10%
same,Population Tubulin-Different-Phenotype (%),[9],17%
same,Total Cell Count,[9],124
same,Population Apoptotic (%),[10],42%
same,Population Fragmented Nuclei (%),[10],15%
same,Population Healthy Nuclei (%),[10],55%
same,Population Hoechst High Intensity Objects (%),[10],5%
same,Population Membrane Permeable-Phenotype (%),[10],16%
same,Population Mitochondria Different-Phenotype (%),[10],18%
same,Population Mitotic Cells (%),[10],57%
same,Population Normal (%),[10],94%
same,Population Pyknosed Nuclei (%),[10],28%
same,Population Tubulin-Different-Phenotype (%),[10],24%
same,Total Cell Count,[10],56
same,Population Apoptotic (%),[11],83%
same,Population Fragmented Nuclei (%),[11],20%
same,Population Healthy Nuclei (%),[11],31%
same,Population Hoechst High Intensity Objects (%),[11],13%
same,Population Membrane Permeable-Phenotype (%),[11],13%
same,Population Mitochondria Different-Phenotype (%),[11],20%
same,Population Mitotic Cells (%),[11],16%
same,Population Normal (%),[11],86%
same,Population Pyknosed Nuclei (%),[11],48%
same,Population Tubulin-Different-Phenotype (%),[11],21%
same,Total Cell Count,[11],395
same,Population Apoptotic (%),[12],100%
same,Population Fragmented Nuclei (%),[12],40%
same,Population Hoechst High Intensity Objects (%),[12],20%
same,Population Membrane Permeable-Phenotype (%),[12],66%
same,Population Mitochondria Different-Phenotype (%),[12],61%
same,Population Mitotic Cells (%),[12],0%
same,Population Normal (%),[12],79%
same,Population Pyknosed Nuclei (%),[12],28%
same,Population Tubulin-Different-Phenotype (%),[12],77%
same,Total Cell Count,[12],103
